Compound activity: PubChem BioAssay, several laboratories
Hits are enriched below; roughly 1.4% of the tested compounds scored in any of these assays.
PG9 Ab binder = binds the HIV-1 gp120 antibody PG9; TR-FRET gp120-PG9 antibody binding; 0.43% of 360,000 active; inhibition, % at 6.7 µM; in the data active = inhibition above about 8.5%
NR2E3 ag-1 = agonists of human nuclear receptor NR2E3; Q9Y5X4; GST-NR2E3/biotin-RetCOR TR-FRET, 1536-well; inhibition of corepressor binding, % at 4.78 µM; 0.12% of 320,000 active; AID 2300;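 active = percent inhibition above the cutoff of mean plus 3 SD of all tested compounds, set per screening campaign, cut at about 20% in these data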;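 also: 0% = DMSO wells and 100% = biotin wells as full block of FRET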
Target sequence (Q9Y5X4 whole entry, looked up): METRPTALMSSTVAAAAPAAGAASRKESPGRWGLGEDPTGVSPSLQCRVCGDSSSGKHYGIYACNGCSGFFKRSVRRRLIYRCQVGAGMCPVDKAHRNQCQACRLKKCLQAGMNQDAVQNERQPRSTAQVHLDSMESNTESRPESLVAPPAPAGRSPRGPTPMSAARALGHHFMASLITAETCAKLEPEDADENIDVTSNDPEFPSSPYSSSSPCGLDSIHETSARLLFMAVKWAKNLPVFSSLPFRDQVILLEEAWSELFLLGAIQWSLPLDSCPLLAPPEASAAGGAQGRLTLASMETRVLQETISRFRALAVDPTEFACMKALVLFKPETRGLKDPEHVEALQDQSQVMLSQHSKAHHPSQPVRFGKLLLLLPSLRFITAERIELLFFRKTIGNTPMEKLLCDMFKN
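Material: NR2E3–RetCOR corepressor complex / Incubation: Compound–protein incubation for 5 h at 4 °C / Dosing: compound at 4.8 µM, single dose / Detection: time-resolved FRET / Benchmarks: high control biotin, low control 0.6% DMSO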
Rev-erbA mod = modulators of human Rev-erb alpha DNA binding; Rev-erbα–FITC-DNA binding, fluorescence polarization, 90 min; P20393; activity, % at 10 µM; 0.79% of 370,000 active;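 active = activity above about 14%, limit read from the data; passing the limit was not always enough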;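 also: 0% = DMSO wells with 35 nM protein and 100% = DMSO wells with 750 nM protein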
NR2E3 ag-2 = activates human NR2E3 receptor; inhibition of corepressor binding, % at 3.98 µM; 0.35% of 360,000 active; CHO-S Gal4-NCOR/VP16-NR2E3 two-hybrid, luciferase; Q9Y5X4; AID 602229;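 active = inhibition above the mean of all tested compounds plus 3 SD, cut at about 70% in these data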;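 also: 0% = DMSO with NR2E3 transfected cells and 100% = cells lacking NR2E3 construct; higher means lower luciferase signal from less NR2E3 corepressor binding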
NR1D1 mod conf = confirmation of modulators of human Rev-erb alpha DNA binding; shares compounds with Rev-erbA mod; Rev-erb alpha FITC-DNA binding, fluorescence polarization, 90 min; activation, % at 25 µM; 61% of 3,000 active; AID 1259319;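 active = activation at or above a set limit, or at least 3 SD above the negative control mean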;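 also: 0% = 35 nM protein with DMSO and 100% = 750 nM protein high control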
RORg counter = counter-screen for Rev-erb alpha modulators: RORgamma DNA binding. shares compounds with Rev-erbA mod. purified RORgamma protein-FITC-DNA binding, fluorescence polarization. IC50, µM. 8% of 910 active. AID 1259320;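 active = Compounds whose fitted half-maximal concentration for disrupting protein-DNA binding is below 10 micromolar; the record names Rev-erb in its text, so the target is in doubt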
* marks the source's active call; other numbers are inactive results; i = inactive; x = no result shown.

SMILES	PG9 Ab binder	NR2E3 ag-1	Rev-erbA mod	NR2E3 ag-2	NR1D1 mod conf	others
Cc1c(N/C=C/C(=O)C(F)(F)F)c(=O)n(-c2ccccc2)n1C	-1	0	5	-6	x
CC1Cc2cc(/C=C3/SC(=S)NC3=O)ccc2O1 (stereo not drawn)	-3	-2	1	-58	x
NC(=O)COc1ccc(/C=N\NC(=O)c2ccc(-c3ccccc3)cc2)cc1	2	0	35*	-4	21*
COc1ccc(-c2cc3ccc(OCC(C)=O)cc3oc2=O)cc1OC	-1	1	19*	-56	15
Cc1ccc2c(C(=O)CSc3ccccc3)c(C)[nH]c2c1	-5	-6	30*	-24	28*
OC(c1cccc(Cl)c1)c1ncc(-c2ccc3ccccc3c2)[nH]1 (stereo not drawn)	-1	x	-3	-28	x
CC(C)(C#N)Cc1cc(CC(C)(C)C#N)cc(C(C)(C)C)c1	0	3	22*	-16	43*	RORg counter=>40
Cc1cc(C)c2nc(C(F)(F)F)c(C#N)c(N)c2c1	-1	3	22	9	x
Cc1ccc(-c2nc(SCC(=O)Nc3cc(C)on3)c3c(=O)n(C)c(=O)n(C)c3n2)cc1	1	1	24*	9	18*
Cc1ccc(NC(=S)NC(=O)c2ccccc2)cc1NC(=S)NC(=O)c1ccccc1	6	x	21*	-16	1
Cc1nc(C)c(-c2ccc(SCC(=O)Nc3cccc(Cl)c3)nn2)s1	-14	-13	24*	-38	10
O=C(N=C1N(Cc2ccccc2)[C@@H](Cc2ccccc2)[C@]2(C=C3CCCCC3n3c(=O)n(-c4ccccc4)c(=O)n32)N1C(=O)OCc1ccccc1)c1ccccc1 (stereo partly drawn)	x	x	-4	x	x
CCn1c(=NC(=O)c2cccc(N3C(=O)CCC3=O)c2)sc2c(C)ccc(OC)c21	1	-1	6	-9	x
Cc1cc(C)cc(OCC(=O)OC/C(O)=C(\C#N)c2nc3ccccc3[nH]2)c1	8	3	0	-16	x
CCC(=O)N1CCC1(C)C(=O)Nc1cnc2ccccc2c1 (stereo not drawn)	0	x	17*	5	-2
O=C(Nc1ccc(F)cc1)Nc1ccc(Oc2ncnc3cc(Cl)ccc23)nc1	1	1	51*	1	8
COc1ccc(C2C(C#N)=C(C)NC3=C2C(=O)c2ccccc23)cc1 (stereo not drawn)	-1	3	81*	-12	54*	RORg counter=>40
CC(C)Nc1nc(-c2cccnc2)nc(-c2ccc(Cl)cc2)c1C#N	0	2	247*	-26	55*	RORg counter=>40
COc1ccc(Cn2c3ccc(OC)cc3c3nc4ccccc4nc32)cc1	-1	-2	25*	-7	23*
FC(F)(F)c1cc(-c2cccs2)nc2cc(-c3ccccc3)nn12	6	1	33*	3	14
COC(=O)[C@@]12CCCCC3=C1N(CCC3)C(=O)[C@H]2CC(=O)N1CCCCC1	x	x	-1	x	x
Cc1nc(NC(=O)c2ccc(-c3cc4ccccc4oc3=O)cc2)ccc1Br	1	-6	36*	5	-8
Cn1nc(CC(=O)Nc2ccc3c(c2)CCC3)c2ccccc2c1=O	-1	x	20*	26	17*
COc1ccccc1C(=O)NCCC(=O)Nc1nc2ccccc2[nH]1	-1	-1	3	31	x
COc1ccc(-c2nnc(SCC(=O)Nc3ccc(S(=O)(=O)Nc4nccs4)cc3)n2-c2ccc(OC)cc2)cc1	x	x	-3	x	x
COc1ccccc1C(=O)Nc1nnc(-c2ccc(F)cc2)s1	0	2	36*	-88	39*	RORg counter=>40
CCOC(=O)C1=CN(CC)CCC1=O	-3	x	25*	-11	-2
CC(C)CN1C(=O)CN(S(C)(=O)=O)CC1(C)C(=O)Nc1ccc2c(c1)OCCO2 (stereo not drawn)	-1	x	-2	x	x
C=CCn1c(COc2ccc(C)cc2)nnc1SCC(=O)c1ccc(-c2ccccc2)cc1	x	x	1	x	x
COc1ccc(NC(=O)c2cc(C3CCCCN3C(=O)c3ccc4c(c3)CCO4)on2)c(C)c1 (stereo not drawn)	2	x	-2	0	x
